Data: ChEMBL document CHEMBL3875191, “Enhanced potency of bivalent small molecule gp41 inhibitors” (Bioorg Med Chem, 2017)
Calls of active or inactive are those of the source. The calls are words filed in the database; no cut-off is given here.

How the values were obtained:
[1] = (§1) Inhibition of HIV1 gp41-induced cell-cell fusion between HXB2 viral envelope expressing human HL2/3 cells to CXCR4-tropic expressing TZM-bl cells after 6 hrs by LTR luciferase reporter gene assay; type: cell-based; details: Human immunodeficiency virus 1, HL2/3, 6 h
How it was run: (§2)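 TZM-bl target cells (CD4, CCR5, CXCR4; HIV-1 LTR-driven firefly luciferase) at 25,000/well, cultured overnight, then given serially diluted inhibitor. 50,000 HL2/3 effector cells (HXB2 Env, Tat, Rev) were added and fusion ran 6 h in reduced-serum medium with 1% DMSO final. Luciferase was read, with 1% DMSO controls with and without HL2/3, in triplicate.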

HL2/3 = assay: as §1; type: cell-based; details: Human immunodeficiency virus 1; how it was run: as §2
[2] = (§3) Inhibition of HIV1 Ba-L gp41-induced virus-cell fusion between HIV1 Ba-L to MAGI cells expressing CCR5-tropic treated 3 hrs post infection measured after 48 hrs by beta-galactosidase based chemiluminescence assay; details: Human immunodeficiency virus 1, Ba-L
MAGI [3] = assay: as §3; details: Human immunodeficiency virus 1
[4] = (§4) Inhibition of HIV1 3B gp41-induced virus-cell fusion between HIV1 3B to MAGI cells expressing CXCR4-tropic treated 3 hrs post infection measured after 48 hrs by beta-galactosidase based chemiluminescence assay; details: Human immunodeficiency virus 1, 3B
MAGI [5] = assay: as §4; details: Human immunodeficiency virus 1
[6] = Cytotoxicity against human HL2/3 cells assessed as decrease in cell viability by alamar blue/presto blue assay; type: toxicity, cell-based
How it was run: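 Cell viability read with resazurin reagent (Alamar Blue or Presto Blue) under the same culture conditions as cell-cell fusion. TZM-bl targets (25,000/well, cultured overnight) with serially diluted compound, plus 50,000 HL2/3 effectors/well. 6 h in reduced-serum medium, 1% DMSO final.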

[7] = Inhibition of fluorescently labeled C-terminal HR2 probe peptide binding to wild type HIV-1 Fe(env2.0)3 peptide model of gp41 hydrophobic pocket at compound to protein ratio of 1:1 by fluorescence assay; parameters: species or system Human immunodeficiency virus 1
[8] = tested on: Human immunodeficiency virus 1; assay: Binding affinity to wild type HIV-1 Fe2(env2.0)3 peptide model of gp41 hydrophobic pocket at compound to peptide ratio of 1:1 by surface plasmon resonance assay
How it was run: (§5)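 CM5 chip activated with EDC/NHS then PDEA; FeII(envC)3 (bpy-HR1 peptide ending in D-Cys, 5 µM in 25 mM Tris-acetate pH 7.0) coupled by disulfide. Blocked with L-cysteine, then washed with 1 mM ferrous ammonium sulfate. Reference surface lacked receptor. Analytes run at 0.098–50 µM in 20 mM Hepes, 150 mM NaCl, pH 7.0, 1% DMSO. Association 60 s, dissociation 300 s, DMSO bracketing. Kinetics fit to Langmuir 1:1 and 1:2 models.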

[9] = tested on: Human immunodeficiency virus 1; assay: Binding affinity to wild type HIV-1 HXB2 Fe2(env2.0)3 peptide model of gp41 hydrophobic pocket at <10 uM by surface plasmon resonance assay; how it was run: as §5
[10] = tested on: Human immunodeficiency virus 1; assay: Binding affinity to wild type HIV-1 HXB2 Fe2(env2.0)3 peptide model of gp41 hydrophobic pocket at >10 uM by surface plasmon resonance assay; how it was run: as §5
[11] = Inhibition of fluorescently labeled C-terminal HR2 probe peptide binding to wild type HIV-1 Fe(env2.0)3 peptide model of gp41 hydrophobic pocket assessed as inhibition constant for first binding interaction at compound to protein ratio of 1:2 by fluorescence assay; parameters: species or system Human immunodeficiency virus 1
[12] = Inhibition of fluorescently labeled C-terminal HR2 probe peptide binding to wild type HIV-1 Fe(env2.0)3 peptide model of gp41 hydrophobic pocket assessed as inhibition constant for second binding interaction at compound to protein ratio of 1:2 by fluorescence assay; parameters: species or system Human immunodeficiency virus 1
[13] = Ratio of Kd for wild type HIV-1 Fe2(env2.0)3 peptide model of gp41 hydrophobic pocket assessed as dissociation constant for first binding interaction to Ka for wild type HIV-1 Fe2(env2.0)3 peptide model of gp41 hydrophobic pocket assessed as association constant for first binding interaction; parameters: species or system Human immunodeficiency virus 1

Nc1ccc(C(=O)N[C@@H](Cc2c[nH]c3ccccc23)C(=O)O)cc1OCCc1c[nH]c2ccccc12
IC50 [1]: 22 µM
IC90 (HL2/3): 80 µM
IC50 [2]: > 50 µM
IC90 (MAGI [3]): > 50 µM
IC50 [4]: > 50 µM
IC90 (MAGI [5]): > 50 µM
CC50 [6]: > 50 µM
Ki [7]: 7.2 µM
RUmax [8]: 59
Activity [9]: Active
Activity [10]: Active

O=C(CCC(=O)Nc1ccc(C(=O)N[C@@H](Cc2c[nH]c3ccccc23)C(=O)O)cc1OCCc1c[nH]c2ccccc12)NCCOCCOCCOCCNC(=O)CCC(=O)Nc1ccc(C(=O)N[C@@H](Cc2c[nH]c3ccccc23)C(=O)O)cc1OCCc1c[nH]c2ccccc12
IC50 [1]: 0.6 µM
IC50 [2]: 3.6 µM
IC90 (MAGI [3]): > 100 µM
IC50 [4]: 3.8 µM
IC90 (MAGI [5]): 70 µM
CC50 [6]: > 100 µM
Ki [7]: 1 to 2.3 µM
Ki [11]: 20 µM
Ki [12]: 0.2 µM
RUmax [8]: 160
Kd [13]: 32 µM

O=C(CCC(=O)Nc1ccc(C(=O)N[C@@H](Cc2c[nH]c3ccccc23)C(=O)O)cc1OCc1ccc(Cl)cc1)NCCOCCOCCOCCNC(=O)CCC(=O)Nc1ccc(C(=O)N[C@@H](Cc2c[nH]c3ccccc23)C(=O)O)cc1OCc1ccc(Cl)cc1
IC50 [1]: 0.4 µM
IC50 [4]: 5.1 µM
CC50 [6]: > 100 µM
Ki [7]: 5.3 to 8.5 µM
RUmax [8]: 157
Kd [13]: 43 µM

O=C(CCc1c[nH]c2ccccc12)NCCCCCC(=O)Nc1ccc(C(=O)N[C@@H](Cc2c[nH]c3ccccc23)C(=O)O)cc1OCCc1c[nH]c2ccccc12
IC50 [1]: 1.3 µM
IC50 [2]: 13.7 µM
IC90 (MAGI [3]): 31.1 µM
IC50 [4]: 17.3 µM
IC90 (MAGI [5]): 30.5 µM
CC50 [6]: > 100 µM
Ki [7]: 1.2 µM
RUmax [8]: 95

Nc1ccc(C(=O)N[C@@H](Cc2c[nH]c3ccccc23)C(=O)O)cc1OCc1ccc(Cl)cc1
IC50 [1]: 24 µM
CC50 [6]: > 50 µM
Ki [7]: 15 µM
RUmax [8]: 56

O=C(CCc1c[nH]c2ccccc12)NCCCCCC(=O)Nc1ccc(C(=O)N[C@@H](Cc2c[nH]c3ccccc23)C(=O)O)cc1OCc1ccc(Cl)cc1
IC50 [1]: 2.2 µM
IC50 [2]: 13 µM
IC90 (MAGI [3]): 26.5 µM
IC50 [4]: 14.3 µM
IC90 (MAGI [5]): 27.1 µM
CC50 [6]: > 100 µM
Ki [7]: 3.4 µM
RUmax [8]: 93
